This is an account of results in ChEMBL document CHEMBL3526060, “Impact of hydrolysis-mediated clearance on the pharmacokinetics of novel anaplastic lymphoma kinase inhibitors” (Drug Metab Dispos, 2013).

Data set [1] is described as follows: AUC (0 to infinity) in CD-1 mouse at 2 mg/kg, iv administered as single bolus dose by LC-MS/MS analysis. Also on record: time infinity, dose 2 mg/kg, route intravenous. Particulars: plasma. Type of data set: ADME, organism-based. The procedure, abridged: (§1)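 Single 2 mg/kg IV bolus via lateral tail vein to male CD-1 mice. Mice euthanized at 0.083–24 h, 3 per time point (27 animals); cardiac-puncture blood into heparin on ice, plasma spun at 4 °C and immediately extracted with acetonitrile/0.1% formic acid plus IS, LC-MS/MS. Noncompartmental CL = Dose/AUC0–inf, t1/2 = 0.693/k, Vss from AUMC/AUC, MRT = Vss/CL.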

Data set [2] is described as follows: Plasma clearance in CD-1 mouse at 2 mg/kg, iv administered as single bolus dose by LC-MS/MS analysis. Set-up: dose 2 mg/kg, route intravenous. Type of data set: ADME, organism-based. In short, it runs like this: as §1
The nature of data set [3]: Mean residence time in CD-1 mouse at 2 mg/kg, iv administered as single bolus dose by LC-MS/MS analysis. The data set is classed as ADME, organism-based. Set-up: dose 2 mg/kg, route intravenous. Particulars: in vivo. In short, it runs like this:
as §1

The nature of data set [4]: Half life in CD-1 mouse at 2 mg/kg, iv administered as single bolus dose by LC-MS/MS analysis. Type of data set: ADME, organism-based. Particulars: in vivo. Also on record: dose 2 mg/kg, route intravenous. The procedure, abridged: as §1
Data set [5] in a line: Volume of distribution at steady state in CD-1 mouse at 2 mg/kg, iv administered as single bolus dose by LC-MS/MS analysis. Set-up: dose 2 mg/kg, route intravenous. Type of data set: ADME, organism-based. As to conditions: in vivo, read-out: Vdss. The procedure, abridged: as §1
The nature of data set [6]: In vitro half life in CD-1 mouse plasma at 0.83 uM by LC-MS/MS analysis. Type of data set: ADME, cell-free. In short, it runs like this:
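Screening stability: compound at 0.83 µM in mouse plasma at 37 °C, up to 3 h; timed aliquots quenched into acetonitrile with tolbutamide IS, centrifuged, LC-MS/MS; half-life from depletion, CLint = (0.693/t1/2)/plasma concentration.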

Data set [7] concerns Plasma. Put plainly: Drug metabolism in CD-1 mouse plasma assessed as hydrolysis metabolite formation rate by LC-MS/MS analysis. Type of data set: ADME, cell-free. The procedure, abridged: (§2)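 Mouse plasma depletion kinetics at 37 °C, substrate range 0.0023–5 µM, up to 3 h; samples quenched into acetonitrile/tolbutamide, LC-MS/MS. CLint per concentration from t1/2; apparent Vmax and Km fitted by nonlinear regression to Michaelis-Menten, formation rate simulated from fit; mean of two replicates.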

Data set [8] is described as follows: Drug metabolism in CD-1 mouse liver microsomes assessed as hydrolysis metabolite formation rate by LC-MS/MS analysis. The data set is classed as ADME. In short, it runs like this:
(§3)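 Mouse liver microsomes 0.25 mg/mL in 0.1 M phosphate pH 7.4, with or without 1 mM NADPH, substrate 0.0023–5 µM; sampling to 40 min into acetonitrile/IS, LC-MS/MS depletion. Hydrolysis Vmax/Km solved from no-NADPH incubations, then NADPH-dependent constants; metabolite formation rate simulated from fitted constants; duplicates.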
In general terms: Liver microsomes are vesicles of endoplasmic reticulum, rich in cytochrome P450 enzymes.

Data set [9] can be described thus: Drug metabolism in CD-1 mouse NADPH-fortified liver microsomes assessed as hydrolysis metabolite formation rate by LC-MS/MS analysis. The data set is classed as ADME. The procedure, abridged:
as §3

In data set [10] the test system is Plasma. The data set is described as follows: Drug metabolism in CD-1 mouse plasma assessed as maximum intrinsic clearance for hydrolysis metabolite formation by LC-MS/MS analysis. Type of data set: ADME, cell-free. The procedure, abridged: as §2
Data set [11] in a line: Ratio of drug level in blood to plasma in CD-1 mouse at 1 uM treated 20 mins after amide hydrolysis inhibitor DFP challenge measured after 1 hr by LC-MS/MS analysis. Type of data set: ADME. Particulars: whole blood. The procedure, abridged: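 Fresh whole blood pre-incubated 20 min with 100 µM DFP, warmed to 37 °C, spiked to 1 µM, incubated 1 h, then plasma separated; reference plasma spiked at 1 µM. Extracted with 6 volumes acetonitrile/IS, LC-MS/MS; ratio = reference plasma peak area / treated plasma peak area.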

Data set [12] can be described thus: Fraction unbound in CD-1 mouse liver microsomes after 7 hrs by equilibrium dialysis method. Type of data set: ADME. In short, it runs like this:
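Equilibrium dialysis of 0.25 mg/mL mouse liver microsomes in phosphate buffer against PBS, 7 h at 37 °C, 5% CO2, test compound 0.1, 0.5 or 2 µM, triplicate; LC-MS/MS; fraction unbound = buffer/microsome concentration.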

A short description of data set [13]: Fraction unbound in CD-1 mouse plasma after 7 hrs by equilibrium dialysis method. The data set is classed as ADME, cell-free. In short, it runs like this: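 Mouse plasma pre-treated 20 min with 100 µM DFP to block hydrolysis, spiked at 0.1, 0.5 or 2 µM, equilibrium dialysis against PBS for 7 h at 37 °C, 5% CO2, triplicate; matrix-matched samples extracted with acetonitrile/IS, LC-MS/MS; fu = buffer/plasma concentration.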

On to `CC(C)NC(=O)[C@H]1CC[C@@H](n2/c(=N/C(=O)c3cc(F)cc(Cl)c3)[nH]c3ccc(CN4CCC(C(C)(C)O)CC4)cc32)CC1`, for which, in data set [1], the total exposure AUC(0-inf) is 1.53 µM·h. The compound also gave a clearance in [2] of 35.7 mL/min/kg. In [3], this compound yielded an MRT of 2.56 h. Moreover, in data set [4], the half-life is 2.08 h. For the same compound, the Vd in data set [5] amounted to 5.47 L/kg. Also, the half-life at 0.83 µM in data set [6] is 8.2 h. Besides, the entries for the “Vmax(app)” value (in the data set with Plasma [7]; in data set [8]; in data set [9]) were 0.305 pmol/min/mL, 2.49 pmol/min/mg and 279 pmol/min/mg, respectively. Moreover, the Km is 0.146 µM with Plasma [7] (read-out: Km(app)), 0.053 µM in [8] (read-out: Km(app)) and 1.9 µM in data set [9] (read-out: Km(app)). The CL in the data set on Plasma [10] came to 2.09 uL/min.ml. In [11], the blood plasma ratio at 1 h, 1 µM is 0.9. The free fraction (fraction unbound) at 7 h came to 0.22 in [12] and 0.011 in [13].

As usually defined, the AUC(0-inf) is total exposure, with the tail of the curve extrapolated. Low readings indicate less exposure, high ones more exposure. By clearance is commonly meant the volume of plasma or blood freed of the substance per unit of time. A low value points to a low capacity for elimination. As a reminder, the MRT is a mean duration of stay, worked out from the concentration-time curve. By half-life is commonly meant how long it takes for the measured level to halve. Low values mean fast loss, high ones slow loss. One may read the Km as the substrate concentration at which the rate is half of its maximum. Broadly, the fraction unbound is free concentration divided by total concentration. A higher fraction unbound goes with much free substance.
